Some results are limits rather than exact numbers.

For data set [1], the system named is asexual parasites of the chloroquine-sensitive 3D7 strain of P. falciparum. Kind of data set: asexual blood stage assay. As to conditions: Plasmodium falciparum, 3D7, read-out: asexual activity (IC50, text). The format is cell-based. In a few lines:
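Asexual blood-stage parasites of chloroquine-sensitive P. falciparum 3D7 are tested with test compound in an 11-point dose-response, in duplicate. Each run includes a positive control and a DMSO negative control.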

In a further data set the test system is HepG2 cells. Nature of the data set: HepG2 cell viability. The data set is classed as cell-based. As to conditions: highest concentration tested 46 µM. In a few lines:
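HepG2 cells are incubated with test compound to measure general cytotoxicity as cell viability. The assay uses an 11-point dose-response in duplicate, with a positive control and a DMSO negative control.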

For another data set, the system named is malaria transmission. As to conditions: mouse model; cited from earlier work.

In general, IC50 refers to the point on the concentration scale where inhibition reaches its midpoint. Regarding `Cn1c(=O)n(-c2cccc(C(F)(F)F)c2)c2c3cc(-c4ccc(N)cc4)ccc3ncc21` [Compound 35], the IC50 in data set [1] is less than 100 nM.

Turning to `Cn1c(=O)n(-c2ccc(C#N)cc2)c2c3cc(-c4ccc(N)nc4)ccc3ncc21` [Compound 60], in the data set on HepG2 cells, the “HepG2 cytotoxicity” value is “no measurable HepG2 cytotoxicity”.

Take `Cn1c(=O)n(-c2cccc(C(F)(F)F)c2)c2c3cc(-c4cccc(N)c4)ccc3ncc21` [Compound 37]: the IC50 in data set [1] is less than 100 nM.

In the case of `Nc1ccc(-c2ccc3ncc4ccc(=O)n(-c5cccc(C(F)(F)F)c5)c4c3c2)cn1` [Torin 2], the “efficacy for blocking malaria transmission” value in the data set with malaria transmission is “efficacy for blocking malaria transmission in a mouse model”.

The values above are taken from PMC4887403 (Bioorganic & medicinal chemistry letters, 2016).
